Measurements as given in ChEMBL document CHEMBL1155318, “Discovery of novel phenethylpyridone derivatives as potent melanin-concentrating hormone 1 receptor antagonists” (Bioorg Med Chem Lett, 2009).

Key:
[1] = target: T1, Melanin-concentrating hormone receptor 1 (Homo sapiens, UniProt Q99705); experiment: Displacement of [125I]MCH from human recombinant MCH1R expressed on CHOK1 cell membrane; assay type: cell membranes, CHO-K1
Summary of the method: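 Competition binding with [125I]MCH on membranes of CHO-K1 cells expressing human recombinant MCH-1R. Inhibition of radioligand binding is measured. Values are means of n = 2.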

[2] = Metabolic stability in human liver microsomes after 30 mmins; assay type: ADME, Microsome; conditions: read-out: Stability
Summary of the method: (§1)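 Hepatic microsomes (human or mouse) are incubated with compound for 30 min. The read-out is % of parent remaining. Values are means of n = 2.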

[3] = Metabolic stability in mouse liver microsomes after 30 mmins; assay type: ADME, Microsome; conditions: read-out: Stability; summary of the method: as §1
[4] = target: T1, Melanin-concentrating hormone receptor 1; experiment: Antagonistic activity against MCH1R expressed on CHOK1 cells assessed as intracellular calcium mobilization by FLIPR; assay type: functional, cell-based, CHO-K1
[5] = target: Voltage-gated inwardly rectifying potassium channel KCNH2 (Homo sapiens, UniProt Q12809); experiment: Inhibition of human ERG potassium channel 1
Sequence of Voltage-gated inwardly rectifying potassium channel KCNH2 (Q12809 whole entry): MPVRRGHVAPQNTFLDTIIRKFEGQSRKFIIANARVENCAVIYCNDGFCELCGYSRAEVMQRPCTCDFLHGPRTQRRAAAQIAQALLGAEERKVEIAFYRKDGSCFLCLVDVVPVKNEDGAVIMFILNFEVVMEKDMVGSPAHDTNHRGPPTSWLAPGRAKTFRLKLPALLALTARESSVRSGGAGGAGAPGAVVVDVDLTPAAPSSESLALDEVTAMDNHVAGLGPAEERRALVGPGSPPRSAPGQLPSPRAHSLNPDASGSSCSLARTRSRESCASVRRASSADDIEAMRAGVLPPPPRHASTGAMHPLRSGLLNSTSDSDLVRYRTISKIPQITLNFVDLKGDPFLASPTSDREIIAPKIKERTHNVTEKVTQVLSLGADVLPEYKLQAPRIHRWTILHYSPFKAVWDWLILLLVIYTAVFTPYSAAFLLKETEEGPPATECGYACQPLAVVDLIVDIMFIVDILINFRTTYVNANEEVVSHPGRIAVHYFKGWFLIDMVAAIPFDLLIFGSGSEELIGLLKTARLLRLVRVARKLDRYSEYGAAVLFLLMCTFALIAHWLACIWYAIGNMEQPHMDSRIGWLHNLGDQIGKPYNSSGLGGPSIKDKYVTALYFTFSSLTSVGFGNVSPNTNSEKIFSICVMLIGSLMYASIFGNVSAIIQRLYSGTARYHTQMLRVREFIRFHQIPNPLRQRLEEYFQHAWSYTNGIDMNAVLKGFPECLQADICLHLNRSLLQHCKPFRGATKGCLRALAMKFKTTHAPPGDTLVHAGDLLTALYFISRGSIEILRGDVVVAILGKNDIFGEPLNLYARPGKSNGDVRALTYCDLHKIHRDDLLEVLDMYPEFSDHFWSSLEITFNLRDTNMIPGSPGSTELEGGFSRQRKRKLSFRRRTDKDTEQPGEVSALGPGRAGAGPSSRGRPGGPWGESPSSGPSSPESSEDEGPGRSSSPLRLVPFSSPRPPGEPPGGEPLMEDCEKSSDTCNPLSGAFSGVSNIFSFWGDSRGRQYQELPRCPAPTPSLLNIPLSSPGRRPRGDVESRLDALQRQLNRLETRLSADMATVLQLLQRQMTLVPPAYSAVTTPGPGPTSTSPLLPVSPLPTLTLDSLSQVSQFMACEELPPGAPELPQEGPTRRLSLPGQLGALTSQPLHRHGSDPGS

[6] = Inhibition of adrenergic alpha1 receptor
[7] = target: Mu-type opioid receptor (Homo sapiens, UniProt P35372); experiment: Inhibition of mu-type opioid receptor
Sequence of Mu-type opioid receptor (P35372 whole entry): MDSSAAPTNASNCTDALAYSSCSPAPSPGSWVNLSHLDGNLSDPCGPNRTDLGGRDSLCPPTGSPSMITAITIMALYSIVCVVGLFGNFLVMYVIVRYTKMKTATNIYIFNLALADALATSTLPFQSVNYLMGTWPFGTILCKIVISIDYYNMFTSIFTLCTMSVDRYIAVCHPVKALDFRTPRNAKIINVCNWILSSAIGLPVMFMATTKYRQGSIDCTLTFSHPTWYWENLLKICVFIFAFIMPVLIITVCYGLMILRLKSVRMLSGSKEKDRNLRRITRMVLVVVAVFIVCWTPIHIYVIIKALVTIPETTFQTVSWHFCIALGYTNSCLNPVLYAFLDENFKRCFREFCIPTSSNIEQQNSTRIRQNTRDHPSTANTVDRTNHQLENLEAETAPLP

[8] = target: Kappa-type opioid receptor (Homo sapiens, UniProt P41145); experiment: Inhibition of kappa-type opioid receptor
Sequence of Kappa-type opioid receptor (P41145 whole entry): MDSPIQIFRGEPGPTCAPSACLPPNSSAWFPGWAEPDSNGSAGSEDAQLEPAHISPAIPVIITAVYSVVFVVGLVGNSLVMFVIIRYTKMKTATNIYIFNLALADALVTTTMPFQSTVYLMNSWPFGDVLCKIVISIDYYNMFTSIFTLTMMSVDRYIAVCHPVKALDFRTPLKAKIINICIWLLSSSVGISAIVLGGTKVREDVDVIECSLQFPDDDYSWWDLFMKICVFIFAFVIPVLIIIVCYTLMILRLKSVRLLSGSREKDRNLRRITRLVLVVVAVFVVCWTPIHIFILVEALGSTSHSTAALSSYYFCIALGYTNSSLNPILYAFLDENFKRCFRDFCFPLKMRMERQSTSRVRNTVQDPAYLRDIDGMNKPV

[9] = target: Delta-type opioid receptor (Homo sapiens, UniProt P41143); experiment: Inhibition of delta-type opioid receptor
Sequence of Delta-type opioid receptor (P41143 whole entry): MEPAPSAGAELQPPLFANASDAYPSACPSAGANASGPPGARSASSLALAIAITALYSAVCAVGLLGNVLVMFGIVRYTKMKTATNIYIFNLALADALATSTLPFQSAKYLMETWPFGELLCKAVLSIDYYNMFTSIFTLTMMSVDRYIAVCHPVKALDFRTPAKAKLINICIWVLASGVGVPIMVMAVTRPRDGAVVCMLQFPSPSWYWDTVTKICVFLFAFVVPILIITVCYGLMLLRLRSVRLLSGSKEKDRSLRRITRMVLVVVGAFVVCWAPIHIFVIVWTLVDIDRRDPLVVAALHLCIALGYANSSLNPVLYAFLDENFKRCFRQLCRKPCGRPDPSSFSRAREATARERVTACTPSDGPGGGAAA

[10] = target: Histamine H1 receptor (Homo sapiens, UniProt P35367); experiment: Inhibition of histamine H1 receptor
Sequence of Histamine H1 receptor (P35367 whole entry): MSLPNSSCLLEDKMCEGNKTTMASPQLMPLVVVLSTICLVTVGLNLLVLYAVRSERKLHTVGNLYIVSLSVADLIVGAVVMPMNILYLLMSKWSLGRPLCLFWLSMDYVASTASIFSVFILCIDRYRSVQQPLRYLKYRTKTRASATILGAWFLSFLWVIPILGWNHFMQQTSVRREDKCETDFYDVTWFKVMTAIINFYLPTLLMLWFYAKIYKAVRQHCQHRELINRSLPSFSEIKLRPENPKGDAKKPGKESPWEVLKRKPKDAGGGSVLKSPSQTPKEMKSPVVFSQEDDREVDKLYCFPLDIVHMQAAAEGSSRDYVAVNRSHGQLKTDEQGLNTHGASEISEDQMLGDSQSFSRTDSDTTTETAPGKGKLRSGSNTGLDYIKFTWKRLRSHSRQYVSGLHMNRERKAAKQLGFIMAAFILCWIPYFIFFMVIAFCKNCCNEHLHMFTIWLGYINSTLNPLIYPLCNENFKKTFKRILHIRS

[11] = target: Histamine H2 receptor (Homo sapiens, UniProt P25021); experiment: Inhibition of histamine H2 receptor
Sequence of Histamine H2 receptor (P25021 whole entry): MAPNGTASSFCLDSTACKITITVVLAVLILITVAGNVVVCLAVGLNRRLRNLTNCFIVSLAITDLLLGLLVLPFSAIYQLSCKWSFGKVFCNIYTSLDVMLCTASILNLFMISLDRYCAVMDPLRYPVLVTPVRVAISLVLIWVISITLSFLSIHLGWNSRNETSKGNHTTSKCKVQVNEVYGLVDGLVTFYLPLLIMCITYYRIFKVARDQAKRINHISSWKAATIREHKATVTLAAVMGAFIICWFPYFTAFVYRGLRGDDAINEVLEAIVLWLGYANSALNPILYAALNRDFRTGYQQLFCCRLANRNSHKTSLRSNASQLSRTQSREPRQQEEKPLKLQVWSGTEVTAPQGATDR

[12] = target: Histamine H3 receptor (Homo sapiens, UniProt Q9Y5N1); experiment: Inhibition of histamine H3 receptor
Sequence of Histamine H3 receptor (Q9Y5N1 whole entry): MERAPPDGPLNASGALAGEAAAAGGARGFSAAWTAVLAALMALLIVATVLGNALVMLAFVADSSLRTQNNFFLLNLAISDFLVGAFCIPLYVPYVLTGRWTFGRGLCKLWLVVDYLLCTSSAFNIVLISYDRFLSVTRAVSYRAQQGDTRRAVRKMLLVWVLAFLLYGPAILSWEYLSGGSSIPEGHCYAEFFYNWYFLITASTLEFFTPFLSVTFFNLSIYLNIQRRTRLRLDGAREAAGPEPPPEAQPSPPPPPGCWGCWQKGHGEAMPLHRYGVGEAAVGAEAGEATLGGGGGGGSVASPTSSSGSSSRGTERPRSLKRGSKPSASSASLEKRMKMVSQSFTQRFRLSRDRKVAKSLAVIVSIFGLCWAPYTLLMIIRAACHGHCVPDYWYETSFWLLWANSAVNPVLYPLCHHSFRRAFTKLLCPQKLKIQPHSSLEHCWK

[13] = target: Histamine H4 receptor (Homo sapiens, UniProt Q9H3N8); experiment: Inhibition of histamine H4 receptor
Sequence of Histamine H4 receptor (Q9H3N8 whole entry): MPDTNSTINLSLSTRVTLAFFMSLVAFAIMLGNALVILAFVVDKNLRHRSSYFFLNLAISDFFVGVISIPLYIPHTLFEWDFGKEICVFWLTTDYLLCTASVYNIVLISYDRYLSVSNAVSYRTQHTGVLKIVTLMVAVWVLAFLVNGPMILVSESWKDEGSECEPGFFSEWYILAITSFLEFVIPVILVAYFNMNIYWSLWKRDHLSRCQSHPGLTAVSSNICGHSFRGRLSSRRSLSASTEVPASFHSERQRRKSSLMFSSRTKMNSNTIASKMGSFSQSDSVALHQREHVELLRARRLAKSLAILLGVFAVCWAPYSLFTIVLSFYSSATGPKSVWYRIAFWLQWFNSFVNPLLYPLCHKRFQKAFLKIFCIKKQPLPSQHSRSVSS

[14] = target: Adenosine receptor A2a (Homo sapiens, UniProt P29274); experiment: Inhibition of adenosine receptor A2A
Sequence of Adenosine receptor A2a (P29274 whole entry): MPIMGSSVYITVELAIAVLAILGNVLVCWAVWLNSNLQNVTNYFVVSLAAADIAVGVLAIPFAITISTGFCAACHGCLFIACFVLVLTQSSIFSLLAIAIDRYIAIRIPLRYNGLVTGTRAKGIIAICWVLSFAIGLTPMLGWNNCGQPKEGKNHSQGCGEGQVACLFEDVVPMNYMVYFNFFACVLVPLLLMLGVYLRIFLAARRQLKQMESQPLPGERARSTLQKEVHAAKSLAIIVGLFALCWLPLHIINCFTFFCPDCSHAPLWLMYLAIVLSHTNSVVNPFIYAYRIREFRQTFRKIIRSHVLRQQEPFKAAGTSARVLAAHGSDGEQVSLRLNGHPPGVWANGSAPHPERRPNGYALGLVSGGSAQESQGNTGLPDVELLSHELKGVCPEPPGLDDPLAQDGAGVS

[15] = target: T2, Muscarinic acetylcholine receptor M1 (Homo sapiens, UniProt P11229); experiment: Inhibition of muscarinic M1 receptor
T2 sequence (P11229 whole entry): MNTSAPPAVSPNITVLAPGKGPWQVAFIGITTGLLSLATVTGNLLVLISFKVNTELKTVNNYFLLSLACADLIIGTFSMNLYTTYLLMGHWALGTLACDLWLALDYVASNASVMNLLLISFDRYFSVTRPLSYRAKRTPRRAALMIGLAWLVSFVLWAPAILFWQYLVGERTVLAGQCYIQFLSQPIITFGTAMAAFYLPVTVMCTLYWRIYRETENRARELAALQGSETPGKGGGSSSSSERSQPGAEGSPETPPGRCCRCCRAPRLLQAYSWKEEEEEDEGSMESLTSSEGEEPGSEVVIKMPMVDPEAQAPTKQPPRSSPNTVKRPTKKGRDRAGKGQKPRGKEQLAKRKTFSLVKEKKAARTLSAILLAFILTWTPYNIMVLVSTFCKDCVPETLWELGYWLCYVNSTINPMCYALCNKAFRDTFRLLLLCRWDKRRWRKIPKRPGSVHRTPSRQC

T1 sequence (Q99705 whole entry): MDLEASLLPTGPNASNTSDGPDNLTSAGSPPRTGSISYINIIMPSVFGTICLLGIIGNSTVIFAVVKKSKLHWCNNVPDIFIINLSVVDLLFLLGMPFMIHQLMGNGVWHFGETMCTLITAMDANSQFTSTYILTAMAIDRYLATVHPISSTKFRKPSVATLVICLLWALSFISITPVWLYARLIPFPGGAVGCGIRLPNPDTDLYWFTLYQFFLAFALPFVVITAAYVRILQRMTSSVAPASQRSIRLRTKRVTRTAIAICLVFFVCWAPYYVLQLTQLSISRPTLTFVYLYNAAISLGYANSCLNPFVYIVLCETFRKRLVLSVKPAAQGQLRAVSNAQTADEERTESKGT

CCCNCc1ccc(CCn2ccc(OCc3ccc(F)cc3)cc2=O)nc1
IC50 [1]: 7 nM | remaining at 30 min [2]: 91% | remaining at 30 min [3]: 93% | IC50 [4]: 27 nM | IC50 [5]: 5.1 µM | IC50 [6]: > 5 µM | IC50 [7]: > 5 µM | IC50 [8]: > 5 µM | IC50 [9]: > 5 µM | IC50 [10]: > 5 µM | IC50 [11]: > 5 µM | IC50 [12]: > 5 µM | IC50 [13]: > 5 µM | IC50 [14]: > 5 µM | IC50 [15]: > 5 µM

CCCNCc1ccc(CCn2ccc(OCc3ccc(F)cc3)cc2=O)cn1
IC50 [1]: 11 nM | remaining at 30 min [2]: 87% | remaining at 30 min [3]: 76%

O=c1cc(OCc2ccc(F)cc2)ccn1-c1ccc(CN2CCCC2)cc1
IC50 [1]: > 1000 nM

O=c1cc(OCc2ccc(F)cc2)ccn1CCc1ccc(CN2CCCC2)cc1
IC50 [1]: 5 nM | remaining at 30 min [2]: 60% | remaining at 30 min [3]: 39%

CCCN(CCC)Cc1ccc(CCn2ccc(OCc3ccc(F)cc3)cc2=O)cc1
IC50 [1]: 3.3 nM | remaining at 30 min [2]: 1% | remaining at 30 min [3]: 1%

CCCNCc1ccc(COn2ccc(OCc3ccc(F)cc3)cc2=O)cc1
IC50 [1]: 34 nM | remaining at 30 min [2]: 72% | remaining at 30 min [3]: 74%

CCCN(Cc1ccc(CCn2ccc(OCc3ccc(F)cc3)cc2=O)cc1)C(C)C
IC50 [1]: 5.2 nM | remaining at 30 min [2]: 4% | remaining at 30 min [3]: 1%

O=c1cc(OCc2ccc(F)cc2)ccn1CCc1ccc(N2CCCC2)cc1
IC50 [1]: > 1000 nM

CCN(CC)Cc1ccc(CCn2ccc(OCc3ccc(F)cc3)cc2=O)cc1
remaining at 30 min [2]: 54% | remaining at 30 min [3]: 26%

CCCN(Cc1ccc(CCn2ccc(OCc3ccc(F)cc3)cc2=O)cc1)C1CCCC1
IC50 [1]: 3.5 nM | remaining at 30 min [2]: 1% | remaining at 30 min [3]: 1%

CCCNCc1ccc(CCn2ccc(OCc3ccc(F)cc3)cc2=O)cc1
remaining at 30 min [2]: 85% | remaining at 30 min [3]: 62% | IC50 [4]: 20 nM | IC50 [6]: > 5 µM | IC50 [7]: > 5 µM | IC50 [8]: > 5 µM | IC50 [9]: > 5 µM | IC50 [10]: > 5 µM | IC50 [11]: > 5 µM | IC50 [12]: > 5 µM | IC50 [13]: > 5 µM | IC50 [14]: > 5 µM | IC50 [15]: > 5 µM

CCCN(CC)Cc1ccc(CCn2ccc(OCc3ccc(F)cc3)cc2=O)cc1
IC50 [1]: 4.4 nM | remaining at 30 min [2]: 26% | remaining at 30 min [3]: 6%

O=c1cc(OCc2ccc(F)cc2)ccn1-c1cccc(OCCN2CCCC2)c1
IC50 [1]: > 1000 nM

O=c1cc(OCc2ccc(F)cc2)ccn1Cc1cccc(OCCCN2CCCC2)c1
IC50 [1]: 30 nM

CCCN(C)Cc1ccc(CCn2ccc(OCc3ccc(F)cc3)cc2=O)cc1
IC50 [1]: 3.5 nM | remaining at 30 min [2]: 58% | remaining at 30 min [3]: 22%

CCCN(CCF)Cc1ccc(CCn2ccc(OCc3ccc(F)cc3)cc2=O)cc1
IC50 [1]: 11 nM | remaining at 30 min [2]: 0% | remaining at 30 min [3]: 0%

O=c1cc(OCc2ccc(F)cc2)ccn1Cc1cccc(OCCN2CCCC2)c1
IC50 [1]: 29 nM

CCCN(CCOC)Cc1ccc(CCn2ccc(OCc3ccc(F)cc3)cc2=O)cc1
IC50 [1]: 5.4 nM | remaining at 30 min [2]: 0% | remaining at 30 min [3]: 0%

O=c1cc(OCc2ccc(F)cc2)ccn1-c1ccc(OCCN2CCCC2)cc1
IC50 [1]: 5.6 nM

CCCN(Cc1ccc(CCn2ccc(OCc3ccc(F)cc3)cc2=O)cc1)CC(C)C
IC50 [1]: 4.9 nM | remaining at 30 min [2]: 0% | remaining at 30 min [3]: 0%
